According to ChEMBL document CHEMBL2177062, “Bile acid-based 1,2,4-trioxanes: synthesis and antimalarial assessment” (J Med Chem, 2012):
Active and inactive are the calls of the source. The calls are words filed in the database; no cut-off is given here.

Key:
[1] = tested on: Plasmodium yoelii nigeriensis; assay: Antimalarial activity in multidrug-resistant Plasmodium yoelii nigeriensis infected Swiss mouse assessed as suppression of parasitaemia at 12 mg/kg, po two devided dose daily for 4 days; assay type: functional
Method in brief: (§1)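 Swiss mice of either sex (20 2 g) inoculated ip with 1 × 10⁶ MDR P. yoelii nigeriensis parasites on day 0. Five mice per dose, given oral doses in groundnut oil from day 0 to 3, twice daily. Parasitaemia read from thin blood smears on day 4. Suppression = [(C − T)/C] × 100 versus untreated controls. 100% means no parasites seen in 50 oil-immersion fields.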

[2] = Lipophilicity, log P of the compound; assay type: physicochemical; details: octanol/water
Method in brief: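 log P calculated in silico, not measured experimentally.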

[3] = tested on: Plasmodium yoelii nigeriensis; assay: Antimalarial activity in multidrug-resistant Plasmodium yoelii nigeriensis infected Swiss mouse assessed as suppression of parasitaemia at 24 mg/kg, po two devided dose daily for 4 days; assay type: functional; method in brief: as §1
[4] = tested on: Plasmodium yoelii nigeriensis; assay: Antimalarial activity in multidrug-resistant Plasmodium yoelii nigeriensis infected Swiss mouse assessed as suppression of parasitaemia at 48 mg/kg, po two devided dose daily for 4 days; assay type: functional; method in brief: as §1
[5] = tested on: Plasmodium yoelii nigeriensis; assay: Antimalarial activity in multidrug-resistant Plasmodium yoelii nigeriensis infected Swiss mouse assessed as suppression of parasitaemia at 96 mg/kg, po two devided dose daily for 4 days; assay type: functional; method in brief: as §1
[6] = tested on: Plasmodium yoelii nigeriensis; assay: Antimalarial activity in multidrug-resistant Plasmodium yoelii nigeriensis infected Swiss mouse assessed as disease cure at 24 mg/kg, po two devided dose daily for 4 days by 28 day survival assay; assay type: functional
Method in brief: (§2)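 Swiss mice of either sex (20 2 g) inoculated ip with 1 × 10⁶ MDR P. yoelii nigeriensis (chloroquine-, mefloquine-, halofantrine-resistant) parasites on day 0. Five mice per dose. Oral dosing in groundnut oil (0.1 mL per dose) from day 0 to 3, as two divided doses daily. Thin blood smears on day 4, then twice weekly to day 28. Mice without patent infection by day 28 scored cured; % protection = fraction of mice cured. β-arteether as positive control.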

[7] = tested on: Plasmodium yoelii nigeriensis; assay: Antimalarial activity in multidrug-resistant Plasmodium yoelii nigeriensis infected Swiss mouse assessed as disease cure at 12 mg/kg, po two devided dose daily for 4 days by 28 day survival assay; assay type: functional, organism-based; design: dose 12 mg/kg; method in brief: as §2
[8] = tested on: Plasmodium yoelii nigeriensis; assay: Antimalarial activity in multidrug-resistant Plasmodium yoelii nigeriensis infected Swiss mouse assessed as disease cure at 48 mg/kg, po two devided dose daily for 4 days by 28 day survival assay; assay type: functional, organism-based; design: dose 48 mg/kg; method in brief: as §2
[9] = tested on: Plasmodium yoelii nigeriensis; assay: Antimalarial activity in multidrug-resistant Plasmodium yoelii nigeriensis infected Swiss mouse assessed as disease cure at 96 mg/kg, po two devided dose daily for 4 days by 28 day survival assay; assay type: functional; method in brief: as §2

SMILES	logP [2]	Activity [3] [%]	Activity [4] [%]	Activity ([5]; 96 mg/kg) [%]	Activity [6]	Activity [8]	Activity [9]	further results
C=C(c1ccccc1)[C@@H]1CO[C@@]2(CC[C@@]3(C)[C@H](CC[C@@H]4[C@@H]3CC[C@]3(C)[C@@H](O)CC[C@@H]43)C2)OO1 (relative stereo; form 2) [listing 1 of 2 here]	6.44	100	100	100				Activity [1]: 88.7%
C=C(c1ccc(Cl)cc1)[C@@H]1CO[C@@]2(CC[C@@]3(C)[C@H](CC[C@@H]4[C@@H]3CC[C@]3(C)[C@@H](C(C)=O)CC[C@@H]43)C2)OO1 (relative stereo; form 2) [listing 1 of 2 here]	7.76	100	100	100	60%			
C=C(c1ccc(Br)cc1)[C@@H]1CO[C@@]2(CC[C@@]3(C)[C@H](CC[C@@H]4[C@@H]3CC[C@]3(C)[C@@H](O)CC[C@@H]43)C2)OO1 (relative stereo; form 2) [listing 1 of 2 here]					Active	Active	Active	Activity [7]: inactive
C=C(c1ccc(Cl)cc1)[C@@H]1CO[C@@]2(CC[C@@]3(C)[C@H](CC[C@@H]4[C@@H]3CC[C@]3(C)[C@@H](C(C)=O)CC[C@@H]43)C2)OO1 (relative stereo; form 2) [listing 2 of 2 here]						Active	Active	
C=C(c1ccc(F)cc1)[C@@H]1CO[C@@]2(CC[C@@]3(C)[C@H](CC[C@@H]4[C@@H]3CC[C@]3(C)[C@@H](C(C)=O)CC[C@@H]43)C2)OO1 (relative stereo; form 2) [listing 1 of 2 here]						Active	Active	
C=C(c1ccc(Br)cc1)[C@@H]1CO[C@@]2(CC[C@@]3(C)[C@H](CC[C@@H]4[C@@H]3CC[C@]3(C)[C@@H](O)CC[C@@H]43)C2)OO1 (relative stereo; form 2) [listing 2 of 2 here]	7.27	100	100	100				Activity [1]: 44.5%
C=C(c1ccc(F)cc1)[C@@H]1CO[C@@]2(CC[C@@]3(C)[C@H](CC[C@@H]4[C@@H]3CC[C@]3(C)[C@@H](C(C)=O)CC[C@@H]43)C2)OO1 (relative stereo; form 1) [listing 1 of 2 here]						inactive		
C=C(c1ccc(Br)cc1)[C@@H]1CO[C@@]2(CC[C@@]3(C)[C@H](CC[C@@H]4[C@@H]3CC[C@]3(C)[C@@H](C(C)=O)CC[C@@H]43)C2)OO1 (relative stereo; form 1) [listing 1 of 2 here]	8.03	100	100	100				
C=C(c1ccccc1)[C@@H]1CO[C@@]2(CC[C@@]3(C)[C@H](CC[C@@H]4[C@@H]3CC[C@]3(C)[C@@H](C(C)=O)CC[C@@H]43)C2)OO1 (relative stereo; form 2) [listing 1 of 2 here]						Active	Active	
C=C(c1ccc(F)cc1)[C@@H]1CO[C@@]2(CC[C@@]3(C)[C@H](CC[C@@H]4[C@@H]3CC[C@]3(C)[C@@H](C(C)=O)CC[C@@H]43)C2)OO1 (relative stereo; form 1) [listing 2 of 2 here]								Activity ([4]; 48 mg/kg): 88.03%
C=C(c1ccc(F)cc1)[C@@H]1CO[C@@]2(CC[C@@]3(C)[C@H](CC[C@@H]4[C@@H]3CC[C@]3(C)[C@@H](O)CC[C@@H]43)C2)OO1 (relative stereo; form 2) [listing 1 of 2 here]					Active	Active	Active	Activity [7]: inactive
C=C(c1ccc(F)cc1)[C@@H]1CO[C@@]2(CC[C@@]3(C)[C@H](CC[C@@H]4[C@@H]3CC[C@]3(C)[C@@H](O)CC[C@@H]43)C2)OO1 (relative stereo; form 2) [listing 2 of 2 here]	6.66	100	100					Activity [1]: 95.48%; Activity [5]: 100%
C=C(c1ccc(F)cc1)[C@@H]1CO[C@@]2(CC[C@@]3(C)[C@H](CC[C@@H]4[C@@H]3CC[C@]3(C)[C@@H](C(C)=O)CC[C@@H]43)C2)OO1 (relative stereo; form 2) [listing 2 of 2 here]	7.36	100			60%			Activity ([4]; 48 mg/kg): 100%; Activity [5]: 100%
C=C(c1ccc(Br)cc1)[C@@H]1CO[C@@]2(CC[C@@]3(C)[C@H](CC[C@@H]4[C@@H]3CC[C@]3(C)[C@@H](C(C)=O)CC[C@@H]43)C2)OO1 (relative stereo; form 1) [listing 2 of 2 here]					inactive	inactive	Active	
C=C(c1ccc(F)cc1)[C@@H]1CO[C@@]2(CC[C@@]3(C)[C@H](CC[C@@H]4[C@@H]3CC[C@]3(C)[C@@H]([C@H](C)C(C)=O)CC[C@@H]43)C2)OO1 (relative stereo; form 2)				100			60%	
C=C(c1ccccc1)[C@@H]1CO[C@@]2(CC[C@@]3(C)[C@H](CC[C@@H]4[C@@H]3CC[C@]3(C)[C@@H](C(C)=O)CC[C@@H]43)C2)OO1 (relative stereo; form 2) [listing 2 of 2 here]	7.2	100	100	100	60%			
C=C(c1ccccc1)[C@@H]1CO[C@@]2(CC[C@@]3(C)[C@H](CC[C@@H]4[C@@H]3CC[C@]3(C)[C@@H]([C@H](C)C(C)=O)CC[C@@H]43)C2)OO1 (relative stereo; form 2)				100			60%	
C=C(c1ccccc1)[C@@H]1CO[C@@]2(CC[C@@]3(C)[C@H](CC[C@@H]4[C@@H]3CC[C@]3(C)[C@@H](O)CC[C@@H]43)C2)OO1 (relative stereo; form 2) [listing 2 of 2 here]					Active	Active	Active	Activity [7]: inactive
CCO[C@H]1O[C@@H]2O[C@@]3(C)CC[C@H]4[C@H](C)CC[C@@H]([C@H]1C)[C@@]24OO3 [ARTEMOTIL]		100	100		20%	Active		
C=C(c1ccc(Cl)cc1)[C@@H]1CO[C@@]2(CC[C@@]3(C)[C@H](CC[C@@H]4[C@@H]3CC[C@]3(C)[C@@H]([C@H](C)C(C)=O)CC[C@@H]43)C2)OO1 (relative stereo; form 1)				100				
